One data set is described as follows: MTT cytotoxicity assay. The settings on record: human. Type of data set: cell-based. The method in brief: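 Human CCD 841 CoN colon epithelial cells were grown in RPMI-1640 with 10% FBS, 1% penicillin/streptomycin, 1% L-glutamine and amphotericin B at 37 °C under 5% CO2. They were seeded at 5x10^3 cells/well, then treated 24 h later with test compound at 1.95–1000 µg/ml for 24 h. MTT solution (5 mg/mL) was added for 3 h at 37 °C, formazan dissolved in DMSO, and absorbance read at 540 nm. IC50 was obtained by regression of proliferation against concentration.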
For orientation: Formazan colour is commonly taken as a measure of viable cells.

For data set [1], the system named is Candida albicans (ATCC 24433). Nature of the data set: Broth microdilution MIC90. Type of data set: cell-based. The settings on record: ATCC24433, read-out: MIC90 Ca. A general note: In broth dilution the organism is exposed to a series of concentrations in liquid medium.

In brackets after ≈: the same amount, converted by molar mass.

Turning to `O=C(N/N=C/c1ccc([N+](=O)[O-])o1)c1ccc(O)cc1` [Nifuroxazide], half-maximal inhibition in the data set “MTT cytotoxicity assay” (IC50 at 24 h) was put at 122 µg/mL (≈ 443 µM).

For the compound `CC(=O)N1CCN(c2ccc(OCC3COC(Cn4ccnc4)(c4ccc(Cl)cc4Cl)O3)cc2)CC1` (centres unmarked) [Ketoconazole], the MIC90 (as a rule, the lowest concentration that inhibits either 90% of growth or 90% of the strains tested, depending on the study) in data set [1] turned out to be 7.8 µg/mL (≈ 14.7 µM).

Source of the values: article PMC5543573 (Current Pharmaceutical Design, 2017).
